Source: ChEMBL document CHEMBL1153988 (J Med Chem, 2009)
Active and inactive are the calls of the source. The calls are words filed in the database; no cut-off is given here.

What was measured:
Rattus norvegicus [1] = assay: Anticonvulsant activity in albino Sprague-Dawley rat assessed as protection against maximal electroshock-induced seizures at 50 mg/kg, po after 4 hrs; format: functional, organism-based; parameters: dose 50 mg/kg
How it was run: (§1)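 Adult male Sprague-Dawley albino rats (100-150 g) dosed orally with compound suspended in 0.5% methylcellulose (0.04 mL per 10 g). Maximal electroshock challenge at the stated time. Protection is scored in 25% steps as the fraction of animals protected, with neurotoxicity recorded in parallel.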

Mus musculus [2] = assay: Teratogenic effect in SWV mouse assessed as resorptions at 336 mg/kg, ip administered on morning of day 8 of gestation; format: toxicity, organism-based; parameters: dose 336 mg/kg, route intraperitoneal; conditions: in vivo
How it was run: (§2)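 Inbred SWV mouse strain highly susceptible to VPA-induced neural tube defects. Each dam received a single ip injection on gestation day 8.5, dosed within 1.8-4.2 mmol/kg, against a control of 25% aqueous Cremophor EL. Groups were compared with the control, and with the matched VPA sodium-salt dose, by Fisher's exact test (p < 0.05).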

Mus musculus [3] = assay: Anticonvulsant activity in CF1 albino mouse assessed as protection against maximal electroshock-induced seizures at 30 mg/kg, ip after 0.5 hrs; format: functional, organism-based; parameters: dose 30 mg/kg
How it was run: (§3)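 Adult male CF no. 1 albino mice (18-25 g). Test compound suspended in 0.5% methylcellulose and given intraperitoneally at 0.01 mL/g body weight. Maximal electroshock challenge at the stated time. Read-out is the number of animals protected over the number tested; neurotoxicity is scored in parallel.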

Mus musculus [4] = assay: Anticonvulsant activity in CF1 albino mouse assessed as protection against scMet-induced seizures at 100 mg/kg, ip after 4 hrs; format: functional, organism-based; parameters: dose 100 mg/kg
How it was run: (§4)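 Adult male CF no. 1 albino mice (18-25 g) dosed intraperitoneally with compound suspended in 0.5% methylcellulose (0.01 mL/g). Convulsant challenge given subcutaneously as a 0.85% pentylenetetrazol solution in 0.9% saline. Read-out is animals protected over animals tested, with neurotoxicity scored in parallel.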

Mus musculus [5] = assay: Anticonvulsant activity in ip dosed CF1 albino mouse assessed as protection against maximal electroshock-induced seizures; format: functional
How it was run: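 Male CF no. 1 albino mice (18-25 g) were dosed ip in 0.5% methylcellulose and tested by maximal electroshock. Doses were varied to give 3-4 points between 0% and 100% protection. ED50 with 95% confidence interval came from probit analysis.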

Mus musculus [6] = species on record: Mus musculus; assay: Protective index, ratio of TD50 for CF1 albino mouse to ED50 for 44 mA-current-induced CF1 albino mouse seizure model; format: functional
How it was run: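 Protective index is the mouse TD50 (minimal motor impairment) divided by the 6 Hz test ED50 at 32 or 44 mA. Male CF no. 1 mice were dosed ip in 0.5% methylcellulose, and values came from probit analysis.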

Mus musculus [7] = assay: Teratogenic effect in SWV mouse assessed as number of implants at 336 mg/kg, ip administered on morning of day 8 of gestation; format: toxicity, organism-based; parameters: dose 336 mg/kg, route intraperitoneal; conditions: in vivo; how it was run: as §2
Mus musculus [8] = assay: Anticonvulsant activity in CF1 albino mouse assessed as protection against scMet-induced seizures at 30 mg/kg, ip after 4 hrs; format: functional, organism-based; parameters: dose 30 mg/kg; how it was run: as §4
Mus musculus [9] = assay: Anticonvulsant activity in CF1 albino mouse assessed as protection against scMet-induced seizures at 300 mg/kg, ip after 0.5 hrs; format: functional, organism-based; parameters: dose 300 mg/kg; how it was run: as §4
Mus musculus [10] = assay: Teratogenic effect in SWV mouse assessed as resorptions at 671 mg/kg, ip administered on morning of day 8 of gestation; format: toxicity, organism-based; parameters: dose 671 mg/kg, route intraperitoneal; conditions: in vivo; how it was run: as §2
Rattus norvegicus [11] = species on record: Rattus norvegicus; assay: Anticonvulsant activity in hippocampal kindled Sprague-Dawley rat model; format: functional; conditions: albino Sprague-Dawley, Hippocampus
Mus musculus [12] = assay: Anticonvulsant activity in CF1 albino mouse assessed as protection against 44 mA-current-induced seizure at 25 mg/kg, ip by 6Hz psychomotor seizure test; format: functional, organism-based; parameters: dose 25 mg/kg
How it was run: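 6 Hz psychomotor seizure test in male CF no. 1 mice, with compound given ip as a 0.5% methylcellulose suspension. Groups of 8 animals per dose. The 32 mA test used 25, 70 and 130 mg/kg; the 44 mA test used 25, 50, 75 and 100 mg/kg. ED50 and 95% confidence interval were obtained by probit analysis.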

Mus musculus [13] = assay: Anticonvulsant activity in ip dosed CF1 albino mouse assessed as protection against 44 mA-current-induced seizure by 6Hz psychomotor seizure test; format: functional
How it was run: (§5)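 In the 6 Hz psychomotor seizure test, male CF no. 1 albino mice (18-25 g) received the compound ip in 0.5% methylcellulose. Stimulation was at 32 or 44 mA. Doses were varied to give 3-4 points between 0% and 100% protection, and ED50 with 95% confidence interval came from probit analysis.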

Rattus norvegicus [14] = assay: Anticonvulsant activity in albino Sprague-Dawley rat assessed as protection against maximal electroshock-induced seizures at 100 mg/kg, po; format: functional, organism-based; parameters: dose 100 mg/kg; how it was run: as §1
Rattus norvegicus [15] = assay: Anticonvulsant activity in albino Sprague-Dawley rat assessed as protection against scMet-induced seizures at 2 mg/kg, po; format: functional, organism-based; parameters: dose 2 mg/kg
How it was run: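 Oral dosing of male Sprague-Dawley rats (100-150 g) with compound in 0.5% methylcellulose. Convulsant challenge given subcutaneously as a 2.82% pentylenetetrazol solution in 0.9% saline. Groups of about 8 rats per dose. For quantitation, doses spanning 0% to 100% protection were fitted by probit analysis to give ED50 with 95% confidence interval.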

Mus musculus [16] = assay: Teratogenic effect in SWV mouse assessed as number of litters at 671 mg/kg, ip administered on morning of day 8 of gestation; format: toxicity, organism-based; parameters: dose 671 mg/kg, route intraperitoneal; conditions: in vivo; how it was run: as §2
Mus musculus [17] = assay: Teratogenic effect in SWV mouse assessed as number of implants at 502 mg/kg, ip administered on morning of day 8 of gestation; format: toxicity, organism-based; parameters: dose 502 mg/kg, route intraperitoneal; conditions: in vivo; how it was run: as §2
Mus musculus [18] = assay: Anticonvulsant activity in ip dosed CF1 albino mouse assessed as protection against scMet-induced seizures; format: functional
How it was run: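 Adult male CF no. 1 albino mice (18-25 g) dosed ip with compound suspended in 0.5% methylcellulose (0.01 mL/g body weight). Seizures were induced by subcutaneous pentylenetetrazol, given as a 0.85% solution in 0.9% saline. ED50 was found by varying the dose to give 3-4 points between 0% and 100% protection, then probit analysis with 95% confidence intervals.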

Mus musculus [19] = assay: Neurotoxicity in CF1 albino mouse at 30 mg/kg, ip after 4 hrs; format: toxicity, organism-based; parameters: dose 30 mg/kg, route intraperitoneal; conditions: in vivo
How it was run: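 Male CF no. 1 albino mice (18-25 g) received a single ip dose as a suspension in 0.5% methylcellulose. The read-out was the number of animals showing neurotoxicity (minimal motor impairment) over the number tested.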

Rattus norvegicus [20] = assay: Anticonvulsant activity in albino Sprague-Dawley rat assessed as protection against maximal electroshock-induced seizures at 50 mg/kg, po after 15 mins; format: functional; how it was run: as §1
Rattus norvegicus [21] = assay: Anticonvulsant activity in po dosed albino Sprague-Dawley rat assessed as protection against scMet-induced seizures; format: functional
How it was run: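 Male Sprague-Dawley albino rats (100-150 g) were dosed orally in 0.5% methylcellulose and tested by MES or by sc pentylenetetrazol (2.82% in 0.9% saline). Doses were varied to give 3-4 points between 0% and 100% protection. ED50 and 95% confidence intervals came from probit analysis.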

Rattus norvegicus [22] = assay: Anticonvulsant activity in albino Sprague-Dawley rat assessed as protection against maximal electroshock-induced seizures at 50 mg/kg, po after 2 hrs; format: functional; how it was run: as §1
Mus musculus [23] = assay: Anticonvulsant activity in CF1 albino mouse assessed as protection against maximal electroshock-induced seizures at 100 mg/kg, ip after 0.5 hrs; format: functional, organism-based; parameters: dose 100 mg/kg; how it was run: as §3
Rattus norvegicus [24] = assay: Anticonvulsant activity in po dosed albino Sprague-Dawley rat assessed as protection against maximal electroshock-induced seizures; format: functional
Mus musculus [25] = assay: Anticonvulsant activity in ip dosed CF1 albino mouse assessed as protection against 32 mA current-induced seizure by 6Hz psychomotor seizure test; format: functional; how it was run: as §5

Compound: CC1(C)C(C)(C)C1(F)C(N)=O
- Activity (Rattus norvegicus [1]): inactive
- Activity (Mus musculus [2]): 9.8%
- Activity (Mus musculus [3]): Non-toxic
- Activity (Mus musculus [4]): Non-toxic
- ED50 (Mus musculus [5]): > 200 mg/kg
- PI (Mus musculus [6]): 2
- Activity (Mus musculus [7]): 112
- Activity (Mus musculus [8]): Non-toxic
- Activity (Mus musculus [9]): Toxic
- Activity (Mus musculus [10]): 78.2%
- ED50 (Rattus norvegicus [11]): 30 mg/kg
- Activity (Mus musculus [12]): inactive
- ED50 (Mus musculus [13]): 59 mg/kg
- Activity (Rattus norvegicus [14]): inactive
- Activity (Rattus norvegicus [15]): inactive
- Activity (Mus musculus [16]): 4
- Activity (Mus musculus [17]): 127
- ED50 (Mus musculus [18]): 38 mg/kg
- Activity (Mus musculus [19]): Non-toxic
- Activity (Rattus norvegicus [20]): inactive
- ED50 (Rattus norvegicus [21]): 6.4 mg/kg
- Activity (Rattus norvegicus [22]): inactive
- Activity (Mus musculus [23]): Non-toxic
- ED50 (Rattus norvegicus [24]): > 100 mg/kg
- ED50 (Mus musculus [25]): 57 mg/kg
